# Results published in PMC9279630 (Acta Pharmaceutica Sinica. B, 2021).
# Format: in vivo
# Conditions: mouse
# How it was run: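 Mice dosed i.p.; horizontal brain sections taken at time points over 24 h, treated by laser-assisted chemical transfer with CHCA as matrix, and imaged by MALDI MSI for the test compound and its metabolite. Relative intensities in brain regions and lateral ventricles cross-checked by LC‒MS/MS. Three biological and technical replicates; mean ± SD from three animals.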
structure (smiles),measurement,setting,value
"Cc1nc2n(c(=O)c1CCN1CCC(c3noc4cc(F)ccc34)CC1)CCCC2 [RISP, risperidone]",Tmax,"male, ICR, brain, ip, 20 mg/kg",~15 min
same,brain regional distribution after 2 h,"after 2 h, i.p. RISP 20 mg/kg",a small amount of parent drug was only observed in the lateral ventricles
same,brain regional distribution,"after i.p. administration of RISP 20 mg/kg, around peak","mainly observed in the frontal cortex, striatum, and hippocampus regions"
